ChEMBL document CHEMBL1126061, “Cyclic RGD peptide analogues as antiplatelet antithrombotics” (J Med Chem, 1992)
*1 amine or outer side, *2 acyl side, *3 side chain or, on linkers, in order; H or OH if unused. Where a SMILES comes first, the peptide text is derived from it. Bridges are numbered along the chain shown (N, C = ends). [ ]: non-standard residue; d: D form. Cys(O)(CH2CO) = O=C([C@H](C[S+]([O-])CC(=O)[*:3])N[*:1])[*:2]; X1 = C[C@@H](O)[C@@H](C(=O)[*:2])N(c1cccc(CC[*:3])c1)[*:1]; X2 = C[C@H](O)[C@H](C(=O)[*:2])N(c1cccc(CC[*:3])c1)[*:1]

Molecular target: Integrin alpha-IIb/beta-3 (Homo sapiens, UniProt P05106+P08514)
Assay: The compound was tested for the inhibition of fibrinogen receptor
Type: protein-complex assay
Procedure, shortened: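 Solid-phase ELISA: human fibrinogen (10 µg/mL) coated, BSA-blocked; samples plus purified human platelet GPIIbIIIa (40 µg/mL) incubated 1 h at room temperature. Bound receptor detected with anti-GPIIbIIIa antibody AP3 (1 µg/mL, 1 h), then goat anti-mouse HRP (1 h); OPD/H2O2 at pH 5, stopped with H2SO4, absorbance 492-405 nm. IC50 from four-parameter fit; n ≥ 3.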

Sequence of Integrin alpha-IIb/beta-3 (P05106 27-788 limits assumed): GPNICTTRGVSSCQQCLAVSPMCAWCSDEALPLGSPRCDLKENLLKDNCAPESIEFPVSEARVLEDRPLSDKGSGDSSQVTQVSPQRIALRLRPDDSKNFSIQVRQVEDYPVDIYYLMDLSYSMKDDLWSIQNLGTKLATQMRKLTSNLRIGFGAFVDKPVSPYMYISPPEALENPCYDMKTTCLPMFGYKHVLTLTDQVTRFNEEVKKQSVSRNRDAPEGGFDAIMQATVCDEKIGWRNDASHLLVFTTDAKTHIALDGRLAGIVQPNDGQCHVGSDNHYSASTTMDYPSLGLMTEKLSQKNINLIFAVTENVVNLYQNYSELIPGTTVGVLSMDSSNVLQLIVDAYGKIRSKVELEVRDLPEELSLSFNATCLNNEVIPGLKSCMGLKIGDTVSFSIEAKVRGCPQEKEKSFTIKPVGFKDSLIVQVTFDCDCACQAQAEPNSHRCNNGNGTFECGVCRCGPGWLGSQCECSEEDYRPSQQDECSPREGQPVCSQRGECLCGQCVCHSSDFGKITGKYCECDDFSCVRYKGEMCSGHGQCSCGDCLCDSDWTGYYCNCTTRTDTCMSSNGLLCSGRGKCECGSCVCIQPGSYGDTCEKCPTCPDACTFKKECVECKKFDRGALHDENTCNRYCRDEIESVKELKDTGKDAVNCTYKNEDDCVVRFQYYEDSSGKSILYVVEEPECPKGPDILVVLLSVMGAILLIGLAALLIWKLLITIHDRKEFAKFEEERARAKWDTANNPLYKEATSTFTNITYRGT
Sequence of Integrin alpha-IIb/beta-3 (P08514 32-887 limits assumed): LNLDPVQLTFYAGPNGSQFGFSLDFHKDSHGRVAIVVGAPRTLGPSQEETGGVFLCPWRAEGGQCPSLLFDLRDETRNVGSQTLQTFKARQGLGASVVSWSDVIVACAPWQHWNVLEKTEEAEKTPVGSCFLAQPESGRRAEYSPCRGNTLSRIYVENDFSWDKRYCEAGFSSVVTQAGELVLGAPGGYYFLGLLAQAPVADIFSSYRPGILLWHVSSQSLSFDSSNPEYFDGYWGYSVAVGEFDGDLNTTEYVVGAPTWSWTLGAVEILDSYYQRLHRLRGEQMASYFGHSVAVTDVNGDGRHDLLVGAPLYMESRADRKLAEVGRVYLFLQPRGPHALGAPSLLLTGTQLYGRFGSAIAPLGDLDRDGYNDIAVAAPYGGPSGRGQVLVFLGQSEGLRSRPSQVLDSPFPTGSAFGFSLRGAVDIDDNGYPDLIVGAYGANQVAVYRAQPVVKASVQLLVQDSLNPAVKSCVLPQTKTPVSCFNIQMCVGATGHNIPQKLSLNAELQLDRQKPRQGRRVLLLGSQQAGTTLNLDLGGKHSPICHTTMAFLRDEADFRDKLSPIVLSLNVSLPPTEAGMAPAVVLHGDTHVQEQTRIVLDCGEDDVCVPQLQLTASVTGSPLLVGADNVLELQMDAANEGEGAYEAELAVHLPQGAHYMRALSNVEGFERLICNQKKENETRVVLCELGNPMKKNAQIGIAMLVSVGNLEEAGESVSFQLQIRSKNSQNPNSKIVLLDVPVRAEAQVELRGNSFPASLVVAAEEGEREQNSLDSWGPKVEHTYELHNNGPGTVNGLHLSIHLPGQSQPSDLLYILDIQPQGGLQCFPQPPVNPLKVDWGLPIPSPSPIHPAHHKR
Sequence of Integrin alpha-IIb/beta-3 (P08514 891-1039 limits assumed): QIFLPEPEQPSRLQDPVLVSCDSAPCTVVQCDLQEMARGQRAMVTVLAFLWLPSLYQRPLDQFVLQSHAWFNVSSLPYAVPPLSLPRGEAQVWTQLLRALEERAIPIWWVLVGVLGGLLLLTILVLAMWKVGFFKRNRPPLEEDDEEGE

SMILES	IC50 [nM]
CC[C@@H](C)[C@H]1NC(=O)CSC[C@@H](C(=O)O)NC(=O)[C@H](CC(=O)O)NC(=O)CNC(=O)[C@H](CCCN=C(N)N)NC1=O	18
CC(C)C[C@@H]1NC(=O)CSC[C@@H](C(=O)O)NC(=O)[C@H](CC(=O)O)NC(=O)CNC(=O)[C@H](CCCNC(=N)N)NC1=O	3
N=C(N)NCCC[C@@H]1NC(=O)[C@@H](Cc2c[nH]c3ccccc23)NC(=O)CSC[C@@H](C(=O)O)NC(=O)[C@H](CC(=O)O)NC(=O)CNC1=O	29
N=C(N)NCCC[C@@H]1NC(=O)[C@@H](Cc2ccccc2)NC(=O)CSC[C@@H](C(=O)O)NC(=O)[C@H](CC(=O)O)NC(=O)CNC1=O	35
CC(C)C[C@H]1NC(=O)CSC[C@@H](C(=O)O)NC(=O)[C@H](CC(=O)O)NC(=O)CNC(=O)[C@H](CCCNC(=N)N)NC1=O	38
N=C(N)NCCC[C@@H]1NC(=O)[C@H](Cc2ccccc2)NC(=O)CSC[C@@H](C(=O)O)NC(=O)[C@H](CC(=O)O)NC(=O)CNC1=O	7
NC(=O)CC[C@H]1NC(=O)CSC[C@@H](C(=O)O)NC(=O)[C@H](CC(=O)O)NC(=O)CNC(=O)[C@H](CCCN=C(N)N)NC1=O	110
NCCCC[C@@H]1NC(=O)CSC[C@@H](C(=O)O)NC(=O)[C@H](CC(=O)O)NC(=O)CNC(=O)[C@H](CCCN=C(N)N)NC1=O	7.5
CC(C)[C@@H]1NC(=O)CSC[C@@H](C(=O)O)NC(=O)[C@H](CC(=O)O)NC(=O)CNC(=O)[C@H](CCCN=C(N)N)NC1=O	2
N=C(N)NCCC[C@@H]1NC(=O)[C@@H](CCCCN)NC(=O)CSC[C@@H](C(=O)O)NC(=O)[C@H](CC(=O)O)NC(=O)CNC1=O	20
N=C(N)NCCC[C@@H]1NC(=O)CNC(=O)[C@H](Cc2ccccc2)SC[C@@H](C(=O)O)NC(=O)[C@H](CC(=O)O)NC(=O)CNC1=O	14
N=C(N)NCCC[C@@H]1NC(=O)[C@H](Cc2cnc[nH]2)NC(=O)CSC[C@@H](C(=O)O)NC(=O)[C@H](CC(=O)O)NC(=O)CNC1=O	3
CC(=O)NCC(=O)N[C@@H](CCCNC(=N)N)C(=O)NCC(=O)N[C@@H](CC(=O)O)C(=O)N[C@H](C(N)=O)C(C)C (Ac-GRGDV-NH2)	434
CC(=O)NCC(=O)N[C@@H](CCCNC(=N)N)C(=O)NCC(=O)N[C@@H](CC(=O)O)C(=O)N[C@H](C(=O)O)C(C)C (Ac-GRGDV-OH)	12
N=C(N)NCCC[C@@H]1NC(=O)[C@H](CC(=O)O)NC(=O)C[S+]([O-])C[C@@H](C(=O)O)NC(=O)[C@H](CC(=O)O)NC(=O)CNC1=O (some centres not stated) (DRGD[Cys(O)(CH2CO)]-OH; lactam N-5)	6
NCC(=O)N[C@@H](CCCN=C(N)N)C(=O)NCC(=O)N[C@@H](CC(=O)O)C(=O)N[C@@H](CC(=O)O)C(=O)O (H-GRGDD-OH)	231
CC(C)C[C@H](NC(=O)[C@H](CC(=O)O)NC(=O)CNC(=O)[C@H](CCCN=C(N)N)NC(=O)CN)C(=O)O (H-GRGDL-OH)	500
CC(C)[C@H](NC(=O)[C@H](CC(=O)O)NC(=O)CNC(=O)[C@H](CCCN=C(N)N)NC(=O)CN)C(=O)O (H-GRGDV-OH)	30
NCC(=O)N[C@@H](CCCN=C(N)N)C(=O)NCC(=O)N[C@@H](CC(=O)O)C(=O)N[C@@H](Cc1ccc(O)cc1)C(=O)O (H-GRGDY-OH)	240
CC(C)C[C@H](NC(=O)[C@H](CC(=O)O)NC(=O)CNC(=O)[C@@H](N)CCCN=C(N)N)C(=O)O (H-RGDL-OH)	105
NC(N)=NCCC[C@H](N)C(=O)NCC(=O)N[C@@H](CC(=O)O)C(=O)N[C@@H](Cc1ccc(O)cc1)C(=O)O (H-RGDY-OH)	70
C[C@@H](O)[C@@H]1Nc2cccc(c2)CCSC[C@@H](C(=O)O)NC(=O)[C@H](CC(=O)O)NC(=O)CNC(=O)[C@H](CCCN=C(N)N)NC1=O (H-[X1]RGDC-OH; thioether 1-5)	1.7
C[C@H](O)[C@H]1Nc2cccc(c2)CCSC[C@@H](C(=O)O)NC(=O)[C@H](CC(=O)O)NC(=O)CNC(=O)[C@H](CCCN=C(N)N)NC1=O (H-[X2]RGDC-OH; thioether 1-5)	7
N=C(N)NCCC[C@@H]1NC(=O)[C@H](Cc2ccc(O)cc2)NC(=O)C[S+]([O-])C[C@@H](C(N)=O)NC(=O)[C@H](CC(=O)O)NC(=O)CNC1=O (some centres not stated) (YRGD[Cys(O)(CH2CO)]-NH2; lactam N-5)	4.5
N=C(N)NCCC[C@@H]1NC(=O)CNC(=O)C(c2cccc3ccccc23)SC[C@@H](C(=O)O)NC(=O)[C@H](CC(=O)O)NC(=O)CNC1=O (stereo in doubt; 17A)	5.3
N=C(N)NCCC[C@@H]1NC(=O)CNC(=O)C(c2cccc3ccccc23)SC[C@@H](C(=O)O)NC(=O)[C@H](CC(=O)O)NC(=O)CNC1=O (stereo in doubt; 17B)	1.4

SMILES	IC50 [nM]
N=C(N)NCCC[C@@H]1NC(=O)CNC(=O)C(c2ccccc2)SC[C@@H](C(=O)O)NC(=O)[C@H](CC(=O)O)NC(=O)CNC1=O (stereo in doubt; 18A)	15
N=C(N)NCCC[C@@H]1NC(=O)CNC(=O)C(c2ccccc2)SC[C@@H](C(=O)O)NC(=O)[C@H](CC(=O)O)NC(=O)CNC1=O (stereo in doubt; 18B)	0.5
N=C(N)NCCC[C@@H]1NC(=O)CNC(=O)C(c2ccc(-c3ccccc3)cc2)SC[C@@H](C(=O)O)NC(=O)[C@H](CC(=O)O)NC(=O)CNC1=O (stereo in doubt; 19A)	5
N=C(N)NCCC[C@@H]1NC(=O)CNC(=O)C(c2ccc(-c3ccccc3)cc2)SC[C@@H](C(=O)O)NC(=O)[C@H](CC(=O)O)NC(=O)CNC1=O (stereo in doubt; 19B)	3.5
N=C(N)NCCC[C@@H]1NC(=O)CNC(=O)C(c2ccccc2C(F)(F)F)SC[C@@H](C(=O)O)NC(=O)[C@H](CC(=O)O)NC(=O)CNC1=O (stereo in doubt; 20A)	23
N=C(N)NCCC[C@@H]1NC(=O)CNC(=O)C(c2ccccc2C(F)(F)F)SC[C@@H](C(=O)O)NC(=O)[C@H](CC(=O)O)NC(=O)CNC1=O (stereo in doubt; 20B)	2.7
N=C(N)NCCC[C@@H]1NC(=O)CNC(=O)C(c2ccc3ccccc3c2)SC[C@@H](C(=O)O)NC(=O)[C@H](CC(=O)O)NC(=O)CNC1=O (stereo in doubt; 21A)	11.5
N=C(N)NCCC[C@@H]1NC(=O)CNC(=O)C(c2ccc3ccccc3c2)SC[C@@H](C(=O)O)NC(=O)[C@H](CC(=O)O)NC(=O)CNC1=O (stereo in doubt; 21B)	2.8
N=C(N)NCCC[C@@H]1NC(=O)CNC(=O)C(c2ccc(C(F)(F)F)cc2)SC[C@@H](C(=O)O)NC(=O)[C@H](CC(=O)O)NC(=O)CNC1=O (stereo in doubt; 22A)	180
N=C(N)NCCC[C@@H]1NC(=O)CNC(=O)C(c2ccc(C(F)(F)F)cc2)SC[C@@H](C(=O)O)NC(=O)[C@H](CC(=O)O)NC(=O)CNC1=O (stereo in doubt; 22B)	4
CCCC1SC[C@@H](C(=O)O)NC(=O)[C@H](CC(=O)O)NC(=O)CNC(=O)[C@H](CCCNC(=N)N)NC(=O)CNC1=O (stereo in doubt; 23A)	21
CCCC1SC[C@@H](C(=O)O)NC(=O)[C@H](CC(=O)O)NC(=O)CNC(=O)[C@H](CCCNC(=N)N)NC(=O)CNC1=O (stereo in doubt; 23B)	5.4
N=C(N)NCCC[C@@H]1NC(=O)CNC(=O)C(c2cccc(C(F)(F)F)c2)SC[C@@H](C(=O)O)NC(=O)[C@H](CC(=O)O)NC(=O)CNC1=O (stereo in doubt; 24A)	35
N=C(N)NCCC[C@@H]1NC(=O)CNC(=O)C(c2cccc(C(F)(F)F)c2)SC[C@@H](C(=O)O)NC(=O)[C@H](CC(=O)O)NC(=O)CNC1=O (stereo in doubt; 24B)	5.7
CCC1SC[C@@H](C(=O)O)NC(=O)[C@H](CC(=O)O)NC(=O)CNC(=O)[C@H](CCCN=C(N)N)NC(=O)CNC1=O (stereo in doubt; 25A)	20
CCC1SC[C@@H](C(=O)O)NC(=O)[C@H](CC(=O)O)NC(=O)CNC(=O)[C@H](CCCN=C(N)N)NC(=O)CNC1=O (stereo in doubt; 25B)	6
N=C(N)NCCC[C@@H]1NC(=O)CNC(=O)C[S+]([O-])C[C@@H](C(=O)O)NC(=O)[C@H](CC(=O)O)NC(=O)CNC1=O (stereo in doubt; 66A)	1.4
N=C(N)NCCC[C@@H]1NC(=O)CNC(=O)C[S+]([O-])C[C@@H](C(=O)O)NC(=O)[C@H](CC(=O)O)NC(=O)CNC1=O (stereo in doubt; 66B)	25
N=C(N)NCCC[C@@H]1NC(=O)[C@H](CC(N)=O)NC(=O)C[S+]([O-])C[C@@H](C(=O)O)NC(=O)[C@H](CC(=O)O)NC(=O)CNC1=O (stereo in doubt; 67A)	6
N=C(N)NCCC[C@@H]1NC(=O)[C@H](CC(N)=O)NC(=O)C[S+]([O-])C[C@@H](C(=O)O)NC(=O)[C@H](CC(=O)O)NC(=O)CNC1=O (stereo in doubt; 67B)	5.3
C[C@@H]1NC(=O)C[S+]([O-])C[C@@H](C(=O)O)NC(=O)[C@H](CC(=O)O)NC(=O)CNC(=O)[C@H](CCCN=C(N)N)NC1=O (stereo in doubt; 68A)	1.6
C[C@@H]1NC(=O)C[S+]([O-])C[C@@H](C(=O)O)NC(=O)[C@H](CC(=O)O)NC(=O)CNC(=O)[C@H](CCCN=C(N)N)NC1=O (stereo in doubt; 68B)	4.7
N=C(N)NCCC[C@@H]1NC(=O)[C@@H](Cc2ccc(O)cc2)NC(=O)C[S+]([O-])C[C@@H](C(=O)O)NC(=O)[C@H](CC(=O)O)NC(=O)CNC1=O (stereo in doubt; 69A)	7.3
N=C(N)NCCC[C@@H]1NC(=O)[C@@H](Cc2ccc(O)cc2)NC(=O)C[S+]([O-])C[C@@H](C(=O)O)NC(=O)[C@H](CC(=O)O)NC(=O)CNC1=O (stereo in doubt; 69B)	40
N=C(N)NCCC[C@@H]1NC(=O)[C@H](Cc2ccc(O)cc2)NC(=O)C[S+]([O-])C[C@@H](C(=O)O)NC(=O)[C@H](CC(=O)O)NC(=O)CNC1=O (stereo in doubt; 70A)	1.5
N=C(N)NCCC[C@@H]1NC(=O)[C@H](Cc2ccc(O)cc2)NC(=O)C[S+]([O-])C[C@@H](C(=O)O)NC(=O)[C@H](CC(=O)O)NC(=O)CNC1=O (stereo in doubt; 70B)	4.8
